These results are taken from publication PMC4876925 (Nano research, 2016).

Broadly, the EC50 is the concentration at which the effect is half-maximal.

Residues, ends and D or L forms follow the SMILES beside them.

The conditions of series [1]: cited from earlier work.
For series [2], the target named is recombinant human His-tagged CD13 (Homo sapiens, UniProt P15144). Nature of the series: CD13 enzymatic activity assay. Format: biochemical.
Another series has as its target αvβ3 (Homo sapiens, UniProt P05106+P06756). Nature of the series: Integrin competitive binding assay with CisoDGRC-peroxidase.
In a further series the test system is WEHI-164 fibrosarcoma. Kind of series: Anti-tumor activity in the WEHI-164 fibrosarcoma model. The settings on record: dose-escalation, i.v. Format: in vivo, BALB/c female mice. An outline of the steps: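 Female BALB/c mice, 6–7 weeks old, received 1.5 × 10^6 WEHI-164 cells s.c. in the left flank. On day 5, mice got single i.v. doses of TNF-loaded gold nanoparticles (1–4 or 9–16 bioactive TNF molecules/nanoparticle) in 0.9% NaCl with 100 µg/mL HSA. Tumors were measured with calipers and volumes from day 5 to day 9 were normalized to day 5. Data are mean ± SE from 1–7 independent experiments, 6 mice each.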

For the molecule CNGRC (disulfide) [NGR-2C], the “Half-life of asparagine (deamidation)” value in series [1] was 3 to 4 h. For the molecule `N=C(N)NCCC[C@@H]1NC(=O)CNC(=O)[C@H](CC(N)=O)NC(=O)CNC(=O)[C@H](CS)NC(=O)CNC1=O` [N1, c(CGNGRG)] (cyclo(CGNGRG)), in series [2] (enzyme inhibition, 30 min at 37 °C), the “CD13 inhibition efficiency relative to NGR-2C(Y)” value is given as 5–6 fold. The “Binding efficiency to CD13 relative to CNGRC (NGR-2C) and c(CNGRGG) (N3)” value in series [2] (recombinant soluble CD13, enzyme binding and inhibition experiments) is 6–10 fold. This molecule also showed a concentration giving a half-maximal response (EC50) on αvβ3 of 10 µM. Consider CNGRCG-TNF (disulfide) [NGR-TNF], for which the “Shape of dose-response curve (tumor growth day 5 to day 9)” value in the series on WEHI-164 fibrosarcoma was “U-shaped dose-response curve”.
